Source: PubChem BioAssay (several laboratories)
Tb MetRS inh: Trypanosoma brucei MetRS inhibition; purified T. brucei MetRS, ATP depletion, Kinase-Glo luminescence; hit rate 0.4% among 360,000; inhibition, % at 11.9 µM;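 active = inhibition above a per-plate cutoff of the control wells' mean inhibition plus 3 SD, cut at about 5.5% in these data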
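Test system – parasite MetRS enzyme · Reagent – substrates ATP, L-methionine and bulk Escherichia coli tRNA · Doses – 11.9 µM compound single dose, 0.9% DMSO · Times – 15 min enzyme-compound preincubation, 2 h reaction, 10 min detection, 25 °C · Signal – Kinase-Glo luminescence, ATP depletion format · Controls – DMSO-only wells as low control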
iPSC survival up: increases survival of single human iPS cells; hit rate 0.044% among 360,000; AID 602274; hiPSC single-cell survival, ATPlite luminescence; 100% = ROCK inhibitor wells, 0% = DMSO; survival enhancement, % at 20 µM; in the data active = survival enhancement above about 18%;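 note: cells exposed to compounds for 16 hours before the ATP read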
ABCB6 inh 2: inhibitors of human ABC transporter ABCB6; Q9NP58; K562-ABCB6 porphyrin accumulation, flow cytometry, 1 h; hits give low values; fluorescence ratio to DMSO, % at 10 µM; hit rate 0.19% among 360,000; AID 602162;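 active = fluorescence ratio to DMSO below 75%, the collection mean minus 3 SD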;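 note: signal is porphyrin accumulated inside mitochondria; lower ratio means ABCB6 inhibition with less porphyrin fluorescence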
MC4R ag barr: human MC4R agonism via beta-arrestin; U2OS MC4R beta-arrestin complementation, luminescence; percent of melanotan II response, DMSO zero; activation, % at 8.9 µM; P32245; hit rate 0.98% among 360,000;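 active = activation above a per-plate cutoff, the mean activation of sample wells on that plate plus 3 SD, cut at about 8% in these data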
Target sequence (P32245 whole entry, looked up): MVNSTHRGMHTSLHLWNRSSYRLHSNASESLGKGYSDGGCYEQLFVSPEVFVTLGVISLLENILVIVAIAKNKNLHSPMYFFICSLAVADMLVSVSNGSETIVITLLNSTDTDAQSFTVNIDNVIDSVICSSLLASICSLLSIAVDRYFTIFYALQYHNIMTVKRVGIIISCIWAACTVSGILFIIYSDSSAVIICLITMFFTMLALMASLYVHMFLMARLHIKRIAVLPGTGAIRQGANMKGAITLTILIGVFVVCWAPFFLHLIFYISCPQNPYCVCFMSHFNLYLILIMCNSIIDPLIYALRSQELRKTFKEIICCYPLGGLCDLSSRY
MC4R antag cAMP: human MC4R antagonism in cAMP assay; P32245; MC4R-expressing cells, MTII-stimulated cAMP, LANCE TR-FRET; inhibition, % at 6.5 µM; hit rate 0.48% among 360,000; AID 540295;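 active = inhibition above its plate's cutoff, the mean of tested wells on that plate plus 3 SD, cut at about 29% in these data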
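System – human MC4R-expressing U2OS cells · Also added – Melanotan II · Dosing – one concentration, 6.5 µM nominal · Timing – 30-min compound, 1-h challenge, 1-h detection, room temperature · Measured by – Eu-cAMP/anti-cAMP TR-FRET, emission 671 nm · Replicates – singlicate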
Granule exo inh: lytic granule exocytosis inhibition | TALL-104 LAMP-1 surface exposure, flow cytometry; cells stimulated with thapsigargin and PMA | hit rate 0.66% among 360,000 | inhibition, % at 10 µM;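 active = inhibition above about 55%, limit read from the data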
Each line names hits and unclear results; the compound was inactive in the other large screens. Rows were chosen to be rich in hits. Some 2.6% of all compounds tested hit in one or more screens of this group.

CC(C)(C)c1ccc(OCCC(=O)Nc2ccc(N3CCOCC3)cc2N2CCOCC2)cc1	MC4R ag barr 8.6
C#Cc1ccc([C@@H]2C=C(C(=O)OCC=C)O[C@H](OCC)[C@H]2CCCO)cc1	none
O=C(COC(=O)Cc1cccc(C(F)(F)F)c1)NC(=O)NC1CCCC1	MC4R ag barr 8.3
CCOc1ccc(NC(=O)c2sc3nc(N4CCOCC4)c4c(c3c2N)CC(C)(C)OC4)cc1	none
CC1CC(C)CN(C(=O)c2ccc(S(=O)(=O)N3CC(C)CC(C)C3)cc2)C1 (stereo unspecified)	none
Cc1cc(C)n(CCNC(=O)c2ccco2)n1	none
O=C(/C=C/c1ccccc1)NC(=S)Nc1ccc(N2CCOCC2)cc1	MC4R ag barr 14
COc1ccc(Nc2oc(-c3ccccc3)nc2C#N)cc1	none
CC1=C(C(=O)Nc2ccccc2)C(c2ccc(C)cc2)N=C(Nc2nc3ccccc3o2)N1 (stereo unspecified)	MC4R ag barr 9.9
Cc1ccc(NC(=O)CCc2ccc(C)o2)cc1	none
CCC(C)(C)c1ccc(OCCCC[n+]2cccc(C)c2)c(C(C)(C)CC)c1	MC4R ag barr 19
CCOC(=O)C1CCC(C(=O)OCC)N1c1ccc(C=O)cc1 (stereo unspecified)	none
COC(=O)c1ccc(COc2ccc(/C=C(\C#N)c3nc4ccccc4[nH]3)cc2OC)o1	none
CCOc1ccc(NCc2cc3c(C(C)(C)C)nn(-c4ccccc4)c3[nH]c2=O)cc1	MC4R ag barr 11
NC(=O)CC(NC(=O)c1ccc(Br)cc1)c1ccc(N2CCN(c3ccccn3)CC2)c([N+](=O)[O-])c1 (stereo unspecified)	Granule exo inh 65
O=C(NC(c1ccc(-c2ccccc2)cc1)c1cnccn1)C1CCN(Cc2cccc(C(F)(F)F)c2)CC1 (stereo unspecified)	none
COc1ccc(C(=O)C(CN2CCCC2)c2ccccc2)cc1 (stereo unspecified)	none
Cc1cccc(CN(CC(=O)N/N=C/c2cccs2)S(=O)(=O)c2ccc(Cl)cc2)c1	none
COc1ccc(N2CCN(C(c3cccs3)C(C)NC(=O)c3ccco3)CC2)cc1 (stereo unspecified)	none
FC(F)(F)c1cccc(NC(=S)N2CCN(c3cccc(C(F)(F)F)c3)CC2)c1	MC4R ag barr 9.2
COC1=C(Br)C(=O)c2ncccc2C1=O	Granule exo inh 107
Cc1nc(CCNC(=O)C2CCC(=O)N(Cc3cccc(F)c3)C2)sc1C (stereo unspecified)	none
CCSc1cnn(-c2ccccc2)c(=O)c1Cl	iPSC survival up 37
Cc1ccc(S(=O)c2ccc([N+](=O)[O-])c3nonc23)cc1 (stereo unspecified)	Granule exo inh 101
Cc1oc(-c2ccc(Cl)cc2)cc1C(=O)NC1CCN(Cc2ccccc2)CC1	Granule exo inh 80
CCOc1cnn(-c2ccccc2)c(=O)c1Cl	iPSC survival up 58
O=C(Oc1ccccc1/C=C\C(=O)c1cc2ccccc2o1)c1ccccc1	Granule exo inh 61
O=C(NC1(C(=O)NC2CCCC2)CCCCC1)c1ccc2c(c1)OCO2	ABCB6 inh 2 69
Nc1nonc1-n1nnc(C(=O)N/N=C/c2ccc(Br)cc2)c1-c1ccc2c(c1)OCO2	MC4R ag barr 8.8
O=C(COc1ccc(/C=N/NC(=O)c2cc3ccccc3o2)cc1Br)Nc1ccccc1	MC4R ag barr 53
COc1ccc(OC2C(=O)N(Cc3ccc4c(c3)OCO4)C2c2cccs2)cc1 (stereo unspecified)	none
Cc1ccnc2nc(C(=O)OCC(=O)c3ccccc3)nn12	none
COC(=O)c1cccc(NC(=O)Nc2ccc(Cl)cc2Cl)c1	MC4R ag barr 9.0
O=C(O)C1=C[C@H](c2coc3ccccc3c2=O)C[C@H](OCCCCO)O1	Granule exo inh 69
Cc1ccc(NC(=O)C2(C)CCN2C2Cc3ccccc3C2)cc1 (stereo unspecified)	MC4R ag barr 8.4
O=C(COC(=O)/C=C/c1ccc(Cl)cc1)Nc1ccc2[nH]c(=O)[nH]c2c1	none
CCN(CC)C(=O)[C@H]1CC(CC(=O)NCc2ccc(OC)c(OC)c2)C(=O)N2CCc3c([nH]c4ccccc34)[C@]12C (stereo partly specified)	none
CCC(CC)C(=O)c1c[nH]c(C(=O)NCc2ccncc2)c1	none
Nc1nc(SCC(=O)NC2CCCCC2)n[nH]1	Granule exo inh 76
CCCCCCn1c(SCC(=O)Nc2cc(C)on2)nc2ccccc2c1=O	MC4R ag barr 12
Clc1cc(Br)ccc1OCCCNCc1ccccc1	MC4R ag barr 8.8
Cc1ccc(Nc2c([N+](=O)[O-])ccc3nonc23)c(C)c1	none
O=C(c1cc2cc(Cl)ccc2[nH]1)N1CCN(c2ccccn2)CC1	none
C[C@H](NC(=O)Nc1ccccc1F)C(=O)O	none
CC1(C)CC(=O)/C(=C\c2cccc([N+](=O)[O-])c2)C(C)(C)N1	iPSC survival up 36
CS(=O)(=O)N(CC(=O)Nc1ccc(CC#N)cc1)c1ccc(C23CC4CC(CC(C4)C2)C3)cc1	none
N#Cc1c(F)cccc1NCc1cccs1	none
COc1ccc(N2CCN(c3cnc4ccccc4n3)CC2)cc1	none
O=c1c2c([N+](=O)[O-])cc([N+](=O)[O-])cc2sn1-c1ccc(Br)cc1	Granule exo inh 92
COc1ccc(NC(=O)c2cccs2)cc1NC(=O)c1ccco1	none
COc1ccc(NC(=O)CSc2nc3n[nH]c(C)c3c(=N)n2-c2ccc(Cl)c(C)c2)cc1OC	MC4R ag barr 25
C[n+]1c2n(c3ccccc31)N=C(c1cc(C(C)(C)C)c(O)c(C(C)(C)C)c1)CS2	Granule exo inh 58
Cc1c(NC(=O)C(Sc2ccccc2)c2ccccc2)cccc1[N+](=O)[O-] (stereo unspecified)	Granule exo inh 59
COc1ccc(Cl)cc1Nc1nc(-c2sc(NC(=O)c3ccco3)nc2C)cs1	none
COc1cccc2c1C(=O)C=C(C)C2=O	Granule exo inh 64
COc1ccc(OC)c(C(c2c(O)nc(SC)[nH]c2=O)c2c(O)nc(SC)[nH]c2=O)c1	none
Cc1cccc(OCc2nnc(SCC(=O)Nc3ccc(C)c(C)c3)o2)c1	MC4R ag barr 8.8
O=C1/C(=C/c2ccncc2)SC(=S)N1Nc1ccccc1	Granule exo inh 61
CCN1/C(=C/C(C)=C/c2sc3ccccc3[n+]2CC)Sc2ccccc21	Granule exo inh 82
C1=CCN(c2nc(N3CCOCC3)nc(N3CCCc4ccccc43)n2)CC1	none
CCOC(=O)c1c(NC(=O)Cn2cc([N+](=O)[O-])cn2)sc2c1CCC2	MC4R ag barr 9.3
O=c1c2c([N+](=O)[O-])cc([N+](=O)[O-])cc2sn1Cc1ccccc1	none
Cc1nc2ccccc2n2c(O)c(CC(=O)O)cc12	MC4R ag barr 8.3
CCOC(=O)C1CCN(c2nc3c(C)cccn3c(=O)c2/C=C(\C#N)S(=O)(=O)c2ccccc2)CC1	Granule exo inh 84
Cc1cc(C)nc(N2CCCC(C(=O)NC3CC3)C2)n1 (stereo unspecified)	none
COC(=O)CCC(=O)N(C)CC1CCCN(CCc2cccc(C(F)(F)F)c2)C1 (stereo unspecified)	none
Cc1ccc(NC(=O)CN(C)S(=O)(=O)c2cnc[nH]2)c(C)c1	none
Cc1cccc(NC(=S)N2CCN(c3ccccc3F)CC2)c1C	none
COC(=O)C[C@H]1C=C[C@H](NC(=O)Nc2ccccc2OC)[C@@H](CO)O1	none (no result: iPSC survival up, ABCB6 inh 2, MC4R ag barr, MC4R antag cAMP)
